# High-throughput results as filed in PubChem.
# Most compounds without a hit are left out; they make up all but 1.4% or so of the library.
# NR1D1 modulator: modulators of human Rev-erb alpha DNA binding; P20393; Rev-erbα–FITC-DNA binding, fluorescence polarization, 90 min; activity, % at 10 µM; 0.79% of 370,000 active;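 active means activity above about 14%, limit read from the data; passing the limit was not always enough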
# Target sequence (P20393 whole entry, looked up): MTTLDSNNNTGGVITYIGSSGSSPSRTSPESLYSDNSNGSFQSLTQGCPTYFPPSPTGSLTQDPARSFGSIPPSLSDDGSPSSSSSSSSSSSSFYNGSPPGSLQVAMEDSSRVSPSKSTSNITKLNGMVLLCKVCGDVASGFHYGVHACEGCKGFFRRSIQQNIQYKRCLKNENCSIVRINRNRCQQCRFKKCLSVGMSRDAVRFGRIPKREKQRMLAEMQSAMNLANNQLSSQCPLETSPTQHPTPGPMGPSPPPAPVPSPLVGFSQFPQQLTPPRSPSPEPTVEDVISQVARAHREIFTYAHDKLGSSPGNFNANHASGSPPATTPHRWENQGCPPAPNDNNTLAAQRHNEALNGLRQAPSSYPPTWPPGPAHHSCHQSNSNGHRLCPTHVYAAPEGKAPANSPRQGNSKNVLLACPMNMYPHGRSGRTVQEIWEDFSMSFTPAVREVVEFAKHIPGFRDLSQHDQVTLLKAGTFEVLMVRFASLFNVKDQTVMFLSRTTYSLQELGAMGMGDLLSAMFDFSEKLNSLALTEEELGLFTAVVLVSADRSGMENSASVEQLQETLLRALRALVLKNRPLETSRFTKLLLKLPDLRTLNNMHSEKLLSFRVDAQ
# PG9 binder: PG9 antibody binding by small molecule; inhibition, % at 6.7 µM; 0.43% of 360,000 active; TR-FRET gp120-PG9 antibody binding; in the data active means inhibition above about 8.5%
# NR2E3 ag-1: human photoreceptor-specific nuclear receptor agonism. AID 602229. Q9Y5X4. 0.35% of 360,000 active. inhibition of corepressor binding, % at 3.98 µM. CHO-S Gal4-NCOR/VP16-NR2E3 two-hybrid, luciferase;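 active means inhibition above the mean of all tested compounds plus 3 SD, cut at about 70% in these data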;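 further: higher means lower luciferase signal from less NR2E3 corepressor binding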
# NR2E3 ag-2: activates human photoreceptor nuclear receptor NR2E3. 0.12% of 320,000 active. AID 2300. inhibition of corepressor binding, % at 4.78 µM. GST-NR2E3/biotin-RetCOR TR-FRET, 1536-well;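 active means percent inhibition above the cutoff of mean plus 3 SD of all tested compounds, set per screening campaign, cut at about 20% in these data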
#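 Material: NR2E3–RetCOR corepressor complex | Quantity: 1.35 nM GST-tagged NR2E3 final | Schedule: 5 h at 4 °C | Replication: Singlicate compound wells | Reagent: RetCOR corepressor, biotinylated, 7 nM | Controls: Biotin wells as high control, 0.6% DMSO wells as low control | Signal: TR-FRET, Eu(K)-anti-GST donor, streptavidin-D2 acceptor, ex 340, em 617/671 nm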
# NR2E3 ag confirm: confirmation of human NR2E3 agonists | shares compounds with NR2E3 ag-1 | CHO-S mammalian two-hybrid NR2E3-NCOR, luciferase luminescence | inhibition, % at 3.98 µM | 51% of 2,300 active | AID 624378;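 active means average inhibition above a cutoff equal to the mean inhibition of all tested compounds plus one SD, cut at about 70% in these data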
# GAL4-VP16 luc: GAL4-VP16 reporter inhibition in NR2E3 agonist counterscreen; shares compounds with NR2E3 ag-1; CHO-S GAL4-VP16 luciferase reporter, luminescence; inhibition, % at 3.98 µM; 29% of 2,300 active;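 active means mean inhibition above a cutoff equal to the average over all tested compounds plus one standard deviation, cut at about 70% in these data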;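 further: luciferase from a UAS reporter driven by GAL4-VP16 transactivation; higher means less reporter light so more repression of VP16 activity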
# A number is an active result; 0 = inactive; - = not tested or not shown.
SMILES,NR1D1 modulator,PG9 binder,NR2E3 ag-1,NR2E3 ag-2,NR2E3 ag confirm,GAL4-VP16 luc
CC1Cc2cc(S(=O)(=O)N3CCC(C(=O)N4CCN(c5ccccc5F)CC4)CC3)ccc2N1C(=O)C1CC1 (stereo not drawn),0,0,74,0,0,0
O=C(NCc1ccccc1)c1cc(-c2ccncc2)nc2ccc(S(=O)(=O)N3CCOCC3)cc12,0,0,0,0,-,-
C/C(=N\NC(=S)NC1CCCCC1)c1ccccc1,0,0,0,0,0,0
Cc1ccc(/C=C2\SC(=S)N(CCCC(=O)Nc3ccc(O)cc3)C2=O)cc1,0,0,78,0,0,0
N#Cc1c2n(c3c(=O)n(CC(=O)c4ccc(Br)cc4)cnc13)CCCC2,0,0,0,0,-,-
CC(C)c1ccc(CC(=O)N2CCC2(C)C(=O)Nc2cccc(C#N)c2)cc1 (stereo not drawn),0,0,0,-,0,0
CC(=O)c1ccc(N2CCN(S(=O)(=O)c3ccc4c(c3)CC(C)N4C(C)=O)CC2)cc1 (stereo not drawn),0,0,70,0,92,73
CCOC(=O)c1sc(NC(=O)CSc2nc3c(cc2C#N)CCCCCC3)c(C#N)c1C,0,0,0,0,-,-
CC(=O)CC[C@@H]1CC[C@]2(CCCN(C(=O)C3CCCC3)C2)O1,0,-,-,-,-,-
COC(=O)c1ccc2c(C3(c4c[nH]c5ccccc45)CCN(C(=O)OC(C)(C)C)CC3)c[nH]c2c1,0,-,-,-,-,-
Cc1nc(NCc2ccc3c(c2)OCO3)c2oc3ccccc3c2n1,0,0,0,0,0,0
CC1CCCCC1Nc1ncnc2sccc12 (stereo not drawn),0,0,0,0,0,0
C[C@@H]1CN([C@@H](C)CO)C(=O)c2cc(C3=CCCCC3)cnc2O[C@H]1CN(C)C(=O)Nc1cccc(F)c1,0,0,0,-,-,-
NS(=O)(=O)c1cc2c(cc1Cl)CN(C1CCCCC1)C2=O,0,-,-,-,-,-
CC(=O)N1CCc2c(sc(NC(=O)c3ccc([N+](=O)[O-])o3)c2C(N)=O)C1,0,0,79.1,-,0,0
N#C/C(=C\c1c[nH]c2ccccc12)C(N)=O,0,0,0,0,-,-
O=C(Nc1ccccc1C(=O)Nc1nnc(C(F)(F)F)s1)c1ccccc1,0,0,72,0,99,94
COC(=O)c1cc2c(c3c4cc(OC)ccc4n(S(=O)(=O)c4ccccc4)c13)C(=O)N(Cc1ccc(C(F)(F)F)cc1)C2,0,0,-,-,-,-
Clc1ccc([C@H]2OC[C@@]3(CNCc4ccccn4)CS[C@H](c4ccc(Cl)cc4)N23)cc1,0,-,-,-,-,-
O=[N+]([O-])c1ccc(NC(=S)NCCc2ccc(Cl)cc2)cc1,0,0,0,0,96,88
Cn1c(=O)c2[nH]c(COc3ccc(C(C)(C)C)cc3)nc2n(C)c1=O,-,-,0,0,87,72
Clc1ccc2c(NCc3ccccc3)ccnc2c1,0,0,0,0,0,0
O=C(Cc1ccccc1)NC(=S)Nc1ccc2oc(-c3ccccc3F)nc2c1,0,0,0,0,-,-
CC(C)C[C@@H]1COc2cccc(N3CCCC3)c2S(=O)(=O)N1C,0,-,-,-,-,-
CSc1ccc(COC(=O)c2cc([N+](=O)[O-])ccc2N2CCOCC2)cc1,0,0,0,0,0,0
SMILES,NR1D1 modulator,PG9 binder,NR2E3 ag-1,NR2E3 ag-2,NR2E3 ag confirm,GAL4-VP16 luc
COCc1ccc(C(=O)N2CCCC(N3CCN(c4cccc(Cl)c4)CC3)C2)s1 (stereo not drawn),0,0,0,-,-,-
O=C(NNc1ccccc1)C(=O)NNS(=O)(=O)c1ccc(CCCl)cc1,0,0,0,0,-,-
CC(C)Oc1ccc(S(=O)(=O)N2CCOCC2)cc1NC(=O)c1cccc(S(=O)(=O)N2CCCC2)c1,0,0,0,-,-,-
Cn1nnnc1Sc1ncnc2scc(-c3ccccc3Br)c12,0,0,0,0,0,0
Cc1ccc(-c2nc(CSCC(=O)N3CCN(c4ccccn4)CC3)c(C)o2)cc1,0,0,82.8,0,87.3,76.4
CCOC(=O)c1cnc(-n2nc(C)cc2C)nc1NC(C)c1ccccc1 (stereo not drawn),0,0,98.1,0,0,0
C/C(=N\NC(=S)NC1CCCCC1)c1ccc(O)cc1,0,0,0,0,-,-
CC(C)C1CCC(C(=O)N[C@@H](Cc2ccccc2)C(=O)O)CC1 (stereo partly drawn),0,-,-,-,-,-
COc1cccc(C=Nc2ccc3c(c2)OCCO3)c1O,-,-,74,0,0,0
Cc1ccc2nc(C)c(CN3CCN(c4ccc([N+](=O)[O-])cc4Cl)CC3)n2c1,0,0,104,0,95,84
Cc1cc(N2CCN(C(=O)Oc3ccc(-c4ccccc4)cn3)CC2)c2ccccc2n1,0,-,-,-,-,-
Oc1ccccc1/C=N/NC(=S)NC1CC2CC1C1C=CCC21 (stereo not drawn),0,0,0,0,0,0
Cn1nc(C(F)(F)F)c(/C=N/OC(=O)c2ccccc2)c1SCc1ccc(Cl)cc1,0,0,0,0,-,-
Cc1ccccc1Oc1nc(-c2ccccn2)nc2ccccc12,0,0,0,0,0,0
Cc1c(Cl)ccc2sc(N3CCN(C(=O)C4=COCCO4)CC3)nc12,0,0,79,0,90,0
CN(Cc1cccc(F)c1)C(=O)c1cccc(S(=O)(=O)N2CCN(Cc3ccccc3)CC2)c1,0,0,0,0,0,0
COc1cccc(N2CCN(c3nc(-c4ccccc4C)cc(=O)[nH]3)CC2)c1,0,0,93,-,98,0
CC1(C(=O)Nc2cccc(C#N)c2)CCN1C(=O)Cc1ccc(-c2ccccc2)cc1 (stereo not drawn),0,0,91,-,98,90
O=c1cc(-c2ccccc2)nc2c(-c3ccccc3)c(C(F)(F)F)[nH]n12,0,0,0,0,100,77
FC(F)(F)c1cnc(NNC(=S)Nc2ccccc2Cl)c(Cl)c1,0,0,0,0,0,0
COc1ccc(N(C)C(=O)Nc2ccc3nsnc3c2)cc1,0,0,0,-,-,-
CCc1cccc2c(C(C)c3ccccc3O)c[nH]c12 (stereo not drawn),0,-,-,-,-,-
O=C(Nc1ccc(F)cc1)Nc1cc(OCC(F)(F)F)cc(OCC(F)(F)F)c1,0,0,0,0,98,85
NC1=C(Br)C(=O)c2ncccc2C1=O,0,0,98.6,-,92.4,0
Cc1nn(Cc2ccc(C(=O)Nc3nccs3)cc2)c(C)c1Cl,0,0,0,0,0,0
SMILES,NR1D1 modulator,PG9 binder,NR2E3 ag-1,NR2E3 ag-2,NR2E3 ag confirm,GAL4-VP16 luc
Cc1cccc(C)c1Nc1c(-c2ccccn2)nc2ccccn12,0,0,76.8,0,0,0
CCCCC/C=C/CCC(=O)N[C@H]1[C@H](Oc2c3cc4cc2Oc2ccc(cc2Cl)[C@@H](O[C@@H]2O[C@H](CO)[C@@H](O)[C@H](O)[C@H]2NC(C)=O)[C@@H]2NC(=O)[C@H](NC(=O)[C@@H]4NC(=O)[C@H]4NC(=O)C(Cc5ccc(c(Cl)c5)O3)NC(=O)[C@H](N)c3ccc(O)c(c3)Oc3cc(O)cc4c3)c3ccc(O)c(c3)-c3c(O[C@@H]4O[C@H](CO)[C@@H](O)[C@H](O)[C@@H]4O)cc(O)cc3[C@@H](C(=O)O)NC2=O)O[C@H](CO)[C@@H](O)[C@@H]1O,0,-,-,-,-,-
CC(=O)OCC(=O)[C@@]12OC3(CCCC3)O[C@@H]1CC1C3CCC4=CC(=O)C=C[C@]4(C)[C@@]3(F)[C@@H](O)C[C@@]12C (stereo partly drawn),0,-,-,-,-,-
O=C(Nc1cccc(F)c1)c1ccc2c(c1)OCO2,0,0,0,0,-,-
Cc1cc(C)nc(NS(=O)(=O)c2ccc(N/C=C\C(=O)c3ccc(Cl)cc3)cc2)n1,0,0,0,0,-,-
CC(=O)OCC(=O)C1(O)CCC2C3CCC4C(OC(C)=O)C(=O)CCC4(C)C3C(=O)CC21C (stereo not drawn),0,0,0,-,-,-
CC(=O)Nc1ccc(NC(=O)CNC(=O)c2sc3ccccc3c2Cl)cc1,0,0,0,0,-,-
COC(=O)[C@]1(CNC(=O)C(F)(F)F)CC(=O)N(C)[C@@H]1c1ccccc1,0,-,-,-,-,-
